Assay results published in ChEMBL document CHEMBL2401696, “Stereoselective synthesis and anti-proliferative effects on prostate cancer evaluation of 5-substituted-3,4-diphenylfuran-2-ones” (Eur J Med Chem, 2013).
Activity calls are given as the source filed them. No cut-off for these calls is given here.

Assays:
PC-3 [1] = experiment: Antiproliferative activity against human PC3 cells expressing SKP2 after 72 hrs by MTT assay; format: functional, cell-based; conditions: PC-3, 72 h
Procedure, shortened: (§1)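 Cells (PC3 and its PCDNA- and SKP2-transfected lines, DU145) grown in RPMI 1640 with 10% FBS; G418 added for transfected lines. Exponential cells seeded 1 × 10⁴/well, 24 h at 37 °C, then fresh medium with compounds at several concentrations for 72 h. MTT 1–3 h at 37 °C, dissolved in 4% HCl/96% isopropanol, absorbance 570 nm. Triplicate per concentration; IC50 from dose–response curves.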

PC-3 [2] = experiment: Antiproliferative activity against human PC3 cells expressing PCDNA after 72 hrs by MTT assay; format: functional, cell-based; conditions: PC-3, 72 h; procedure, shortened: as §1
PC-3 [3] = experiment: Antiproliferative activity against human PC3 cells after 72 hrs by MTT assay; format: functional, cell-based; conditions: PC-3, 72 h; procedure, shortened: as §1
[4] = molecular target: T1, Prostaglandin G/H synthase 2 (Ovis aries) (UniProt P79208); experiment: Inhibition of ovine COX-2 assessed as using arachidonic acid as substrate at 10 uM preincubated for 5 mins prior to substrate addition measured after 2 hrs by enzyme immunoassay relative to control; conditions: in the assay text read “after 2 mins” for “after 2 hrs”
T1 sequence (whole entry): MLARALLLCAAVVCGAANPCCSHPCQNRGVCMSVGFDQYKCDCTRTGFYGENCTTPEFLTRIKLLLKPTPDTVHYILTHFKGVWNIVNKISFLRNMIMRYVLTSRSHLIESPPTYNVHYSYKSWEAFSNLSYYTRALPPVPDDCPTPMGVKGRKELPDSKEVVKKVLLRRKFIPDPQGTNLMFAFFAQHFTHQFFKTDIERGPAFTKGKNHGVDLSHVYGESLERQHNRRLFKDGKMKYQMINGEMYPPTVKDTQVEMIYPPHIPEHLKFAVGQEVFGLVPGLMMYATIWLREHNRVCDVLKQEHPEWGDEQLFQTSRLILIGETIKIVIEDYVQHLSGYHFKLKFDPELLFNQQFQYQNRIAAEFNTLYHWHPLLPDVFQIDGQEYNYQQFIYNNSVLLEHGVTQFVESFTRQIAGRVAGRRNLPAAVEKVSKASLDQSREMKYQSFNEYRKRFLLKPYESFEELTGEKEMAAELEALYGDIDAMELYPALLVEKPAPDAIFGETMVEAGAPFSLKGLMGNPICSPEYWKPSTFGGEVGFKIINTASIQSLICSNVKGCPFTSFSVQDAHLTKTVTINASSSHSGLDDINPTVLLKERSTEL
Procedure, shortened: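 Ovine COX-1 or COX-2 with heme in 0.1 M Tris-HCl pH 8.0, 5 mM EDTA, 2 mM phenol; compound (0.001–100 µM final, DMSO stocks) preincubated 5 min at 37 °C, then arachidonic acid added, stopped with 1 M HCl after 2 min. PGF2α (SnCl2 reduction) quantified by competitive EIA at 412 nm; % inhibition vs controls; mean of two determinations.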

DU-145 = experiment: Antiproliferative activity against human DU145 cells after 72 hrs by MTT assay; format: functional, cell-based; conditions: DU-145, 72 h; procedure, shortened: as §1
[5] = molecular target: T1, Prostaglandin G/H synthase 2 (Ovis aries); experiment: Inhibition of ovine COX-2 assessed as using arachidonic acid as substrate at 10 uM preincubated for 5 mins prior to substrate addition measured after 2 mins by enzyme immunoassay relative to control
[6] = molecular target: T2, Prostaglandin G/H synthase 1 (Ovis aries) (UniProt P05979); experiment: Inhibition of ovine COX-1 assessed as using arachidonic acid as substrate at 10 uM preincubated for 5 mins prior to substrate addition […] by enzyme immunoassay relative to control
T2 sequence (whole entry): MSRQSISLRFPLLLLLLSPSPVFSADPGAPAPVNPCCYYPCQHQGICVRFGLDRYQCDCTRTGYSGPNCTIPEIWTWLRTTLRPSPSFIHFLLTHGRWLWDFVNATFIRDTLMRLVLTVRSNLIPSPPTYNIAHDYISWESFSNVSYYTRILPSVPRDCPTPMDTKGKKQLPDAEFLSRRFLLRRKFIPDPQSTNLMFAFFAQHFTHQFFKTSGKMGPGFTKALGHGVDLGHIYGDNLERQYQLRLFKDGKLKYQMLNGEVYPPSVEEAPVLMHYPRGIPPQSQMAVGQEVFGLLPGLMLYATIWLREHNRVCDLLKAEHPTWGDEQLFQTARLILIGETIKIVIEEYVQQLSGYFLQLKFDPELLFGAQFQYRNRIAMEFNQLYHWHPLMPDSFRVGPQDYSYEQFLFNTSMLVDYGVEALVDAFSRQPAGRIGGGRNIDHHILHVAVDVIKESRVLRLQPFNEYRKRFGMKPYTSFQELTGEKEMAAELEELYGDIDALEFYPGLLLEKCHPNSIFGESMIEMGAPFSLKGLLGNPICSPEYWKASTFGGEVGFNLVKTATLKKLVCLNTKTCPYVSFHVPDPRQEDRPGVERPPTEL

| Structure (SMILES) | IC50 (PC-3 [1]) | IC50 (PC-3 [2]) | IC50 (PC-3 [3]) | inhibition [4] | IC50 (DU-145) | inhibition [5] | inhibition [6] |
| --- | --- | --- | --- | --- | --- | --- | --- |
| CS(=O)(=O)c1ccc(C2=C(c3ccccc3)C(=O)O/C2=C\c2ccccc2)cc1 | > 90 µM | > 90 µM | – | – | – | – | – |
| COc1cc(/C=C2\OC(=O)C(c3ccccc3)=C2c2ccc(S(C)(=O)=O)cc2)cc(OC)c1OC | > 100 µM | > 90 µM | – | – | – | – | – |
| CS(=O)(=O)c1ccc(C2=C(c3ccccc3Cl)C(=O)O/C2=C\c2cccc3ccccc23)cc1 | > 50 µM | > 50 µM | – | – | – | – | – |
| CS(=O)(=O)c1ccc(C2=C(c3ccc(F)cc3)C(=O)O/C2=C\c2cccc3ccccc23)cc1 | 25.4 µM | 20 µM | > 50 µM | inactive | > 50 µM | – | – |
| CS(=O)(=O)c1ccc(C2=C(c3ccccc3Cl)C(=O)O/C2=C\c2ccc3c(c2)OCO3)cc1 | > 50 µM | > 50 µM | – | – | – | – | – |
| O=c1[nH]cc(F)c(=O)[nH]1 [FLUOROURACIL] | – | 31.4 µM | – | – | – | – | – |
| CS(=O)(=O)c1ccc(C2=C(c3ccc(F)cc3)C(=O)O/C2=C\c2ccccc2)cc1 | > 50 µM | > 50 µM | – | – | – | – | – |
| CS(=O)(=O)c1ccc(C2=C(c3ccccc3)C(=O)O/C2=C\c2ccc3c(c2)OCO3)cc1 | 50.6 µM | 37.2 µM | > 50 µM | – | > 50 µM | 24.6% | – |
| COc1cc(/C=C2\OC(=O)C(c3ccccc3Cl)=C2c2ccc(S(C)(=O)=O)cc2)ccc1O | 25.1 µM | > 50 µM | > 50 µM | 14.9% | > 50 µM | – | – |
| CN(C)c1ccc(/C=C2\OC(=O)C(c3ccc(F)cc3)=C2c2ccc(S(C)(=O)=O)cc2)cc1 | 47.2 µM | > 50 µM | > 50 µM | inactive | > 50 µM | – | inactive |
| CN(C)c1ccc(/C=C2\OC(=O)C(c3ccccc3Cl)=C2c2ccc(S(C)(=O)=O)cc2)cc1 | 30.1 µM | > 50 µM | > 50 µM | 4.49% | > 50 µM | – | – |
| CS(=O)(=O)c1ccc(C2=C(c3ccccc3)C(=O)O/C2=C\c2ccc(Br)cc2)cc1 | > 50 µM | 25.2 µM | > 50 µM | inactive | > 50 µM | – | – |
| CS(=O)(=O)c1ccc(C2=C(c3ccc(F)cc3)C(=O)O/C2=C\c2ccc3c(c2)OCO3)cc1 | > 50 µM | > 50 µM | – | – | – | – | – |
| CS(=O)(=O)c1ccc(C2=C(c3ccccc3)C(=O)O/C2=C\c2ccc(O)cc2)cc1 | > 50 µM | 25.9 µM | > 50 µM | 14.4% | > 50 µM | – | – |
| COc1ccc(/C=C2\OC(=O)C(c3ccc(F)cc3)=C2c2ccc(S(C)(=O)=O)cc2)cc1 | > 50 µM | > 50 µM | – | inactive | – | – | 10.2% |
| CS(=O)(=O)c1ccc(C2=C(c3ccccc3)C(=O)O/C2=C\c2cccc([N+](=O)[O-])c2)cc1 | > 100 µM | > 90 µM | – | inactive | – | – | inactive |
| CS(=O)(=O)c1ccc(C2=C(c3ccc(F)cc3)C(=O)O/C2=C\c2ccc(Cl)cc2)cc1 | > 50 µM | > 50 µM | – | inactive | – | – | – |
| CS(=O)(=O)c1ccc(C2=C(c3ccccc3Cl)C(=O)OC2)cc1 | > 50 µM | > 50 µM | – | 7.97% | – | – | inactive |
| CC(C)=CCC/C(C)=C\C=C1/OC(=O)C(c2ccccc2)=C1c1ccc(S(C)(=O)=O)cc1 | > 50 µM | > 50 µM | – | – | – | – | – |
| CS(=O)(=O)c1ccc(C2=C(c3ccccc3)C(=O)OC2)cc1 [ROFECOXIB] | > 50 µM | > 50 µM | 200 µM | – | 200 µM | – | – |
| COc1cc(/C=C2\OC(=O)C(c3ccccc3)=C2c2ccc(S(C)(=O)=O)cc2)ccc1O | 25.5 µM | > 125 µM | > 50 µM | 36.6% | > 50 µM | – | – |

| Structure (SMILES) | IC50 (PC-3 [1]) | IC50 (PC-3 [2]) | IC50 (PC-3 [3]) | inhibition [4] | IC50 (DU-145) | inhibition [5] | inhibition [6] |
| --- | --- | --- | --- | --- | --- | --- | --- |
| CS(=O)(=O)c1ccc(C2=C(c3ccccc3Cl)C(=O)O/C2=C\c2ccc(Br)cc2)cc1 | > 50 µM | > 50 µM | – | – | – | – | – |
| CC(C)=C1OC(=O)C(c2ccc(F)cc2)=C1c1ccc(S(C)(=O)=O)cc1 | > 50 µM | > 50 µM | – | – | – | – | – |
| CS(=O)(=O)c1ccc(C2=C(c3ccccc3Cl)C(=O)O/C2=C\c2ccccc2Cl)cc1 | > 50 µM | > 50 µM | – | – | – | – | – |
| CS(=O)(=O)c1ccc(C2=C(c3ccccc3Cl)C(=O)O/C2=C\c2ccc(F)cc2)cc1 | > 50 µM | > 50 µM | – | – | – | – | – |
| CS(=O)(=O)c1ccc(C2=C(c3ccccc3)C(=O)O/C2=C\c2cccc3ccccc23)cc1 | > 50 µM | > 50 µM | – | – | – | – | – |
| COc1cc(/C=C2\OC(=O)C(c3ccc(F)cc3)=C2c2ccc(S(C)(=O)=O)cc2)cc(OC)c1OC | 25.4 µM | > 50 µM | > 50 µM | – | > 50 µM | 20.8% | – |
| COC1(C)OC(=O)C(c2ccc(F)cc2)=C1c1ccc(S(C)(=O)=O)cc1 (stereo not given) | > 50 µM | 36.4 µM | > 50 µM | – | > 50 µM | 32.4% | – |
| CS(=O)(=O)c1ccc(C2=C(c3ccc(F)cc3)C(=O)O/C2=C\c2ccc(Br)cc2)cc1 | > 50 µM | > 50 µM | – | – | – | – | – |
| CS(=O)(=O)c1ccc(C2=C(c3ccc(F)cc3)C(=O)O/C2=C\c2ccco2)cc1 | > 50 µM | > 50 µM | – | – | – | – | – |
| CS(=O)(=O)c1ccc(C2=C(c3ccc(F)cc3)C(=O)O/C2=C\c2ccc(F)cc2)cc1 | > 50 µM | > 50 µM | – | – | – | – | – |
| CS(=O)(=O)c1ccc(C2=C(c3ccc(F)cc3)C(=O)O/C2=C\c2ccccc2Cl)cc1 | > 50 µM | > 50 µM | – | – | – | – | – |
| CS(=O)(=O)c1ccc(C2=C(c3ccccc3)C(=O)O/C2=C\c2ccco2)cc1 | > 100 µM | > 100 µM | – | inactive | – | – | inactive |
| COc1cc(/C=C2\OC(=O)C(c3ccccc3Cl)=C2c2ccc(S(C)(=O)=O)cc2)cc(OC)c1OC | > 50 µM | > 50 µM | – | – | – | – | – |
| CS(=O)(=O)c1ccc(C2=C(c3ccccc3Cl)C(=O)O/C2=C\c2ccc(O)cc2)cc1 | > 50 µM | > 50 µM | – | – | – | 2.27% | – |
| CC(C)=C1OC(=O)C(c2ccccc2)=C1c1ccc(S(C)(=O)=O)cc1 | > 50 µM | > 50 µM | – | – | – | – | – |
| CS(=O)(=O)c1ccc(C2=C(c3ccccc3)C(=O)O/C2=C\c2ccc(Cl)cc2)cc1 | > 50 µM | > 50 µM | – | inactive | – | – | 14.6% |
| CN(C)c1ccc(/C=C2\OC(=O)C(c3ccccc3)=C2c2ccc(S(C)(=O)=O)cc2)cc1 | > 50 µM | > 50 µM | – | – | – | – | – |
| CS(=O)(=O)c1ccc(C2=C(c3ccc(F)cc3)C(=O)O/C2=C\c2ccc(O)cc2)cc1 | 25.7 µM | 25.9 µM | > 50 µM | 19.5% | > 50 µM | – | – |
| CS(=O)(=O)c1ccc(C2=C(c3ccccc3Cl)C(=O)O/C2=C\c2ccco2)cc1 | > 50 µM | > 50 µM | – | – | – | – | – |
| CS(=O)(=O)c1ccc(C2=C(c3ccc(F)cc3)C(=O)O/C2=C\c2cccc([N+](=O)[O-])c2)cc1 | > 50 µM | > 50 µM | – | inactive | – | – | inactive |
| COC1(C)OC(=O)C(c2ccccc2)=C1c1ccc(S(C)(=O)=O)cc1 (stereo not given) | 20.3 µM | 37.1 µM | > 50 µM | – | > 50 µM | – | – |
